ChEMBL document CHEMBL5120843, “Structure and Antimicrobial Activity of Rare Lactone Lipids from the Sooty Mold (Scorias spongiosa)” (J Nat Prod, 2022)
In brackets after ≈: the same amount, converted by molar mass.

How the values were obtained:
[1] = test system: Pichia kudriavzevii; assay: Antifungal activity against Candida krusei ATCC 6258 incubated for 46 to 50 hrs by CLSI protocol based assay; type: functional, organism-based
[2] = test system: Cryptococcus neoformans; assay: Antifungal activity against Cryptococcus neoformans ATCC 90113 incubated for 70 to 74 hrs by CLSI protocol based assay; type: functional, organism-based
[3] = test system: Cryptococcus neoformans; assay: Antifungal activity against Cryptococcus neoformans ATCC 90113 assessed as minimum inhibitory concentration incubated for 70 to 74 hrs by CLSI protocol based assay; type: functional; details: time 70-74 hrs
In short: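 Cryptococcus neoformans in Sabouraud dextrose broth at final 1.5 × 10^3, serially diluted samples in duplicate, final concentration 1/100th of stock. Read at 530 nm before and after 35 °C for 70–74 h. MIC is the lowest test concentration with no detectable growth.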

[4] = test system: Cryptococcus neoformans; assay: Antifungal activity against Cryptococcus neoformans ATCC 90113 assessed as minimum fungicidal concentration incubated for 70 to 74 hrs by CLSI protocol based assay; type: functional; details: time 70-74 hrs
In short: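 From clear wells of the Cryptococcus broth assay (Sabouraud dextrose, 35 °C, 70–74 h), 5 μL transferred to fresh medium and reincubated under the same conditions. MFC is the lowest concentration that kills the organism.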

[5] = test system: Staphylococcus aureus; assay: Antibacterial activity against Staphylococcus aureus ATCC 29213 incubated for 16 to 20 hrs by CLSI protocol based assay; type: functional, organism-based
[6] = test system: Staphylococcus aureus; assay: Antibacterial activity against Staphylococcus aureus ATCC 29213 assessed as minimum inhibitory concentration incubated for 16 to 20 hrs by CLSI protocol based assay; type: functional; details: time 16-20 hrs
[7] = test system: Staphylococcus aureus; assay: Antibacterial activity against Staphylococcus aureus ATCC 29213 assessed as minimum bactericidal concentration incubated for 16 to 20 hrs by CLSI protocol based assay; type: functional; details: time 16-20 hrs
[8] = test system: Staphylococcus aureus; assay: Antibacterial activity against methicillin-resistant Staphylococcus aureus ATCC 33591 incubated for 16 to 20 hrs by CLSI protocol based assay; type: functional, organism-based
[9] = test system: Staphylococcus aureus; assay: Antibacterial activity against methicillin-resistant Staphylococcus aureus ATCC 33591 assessed as minimum inhibitory concentration incubated for 16 to 20 hrs by CLSI protocol based assay; type: functional; details: time 16-20 hrs
[10] = test system: Staphylococcus aureus; assay: Antibacterial activity against methicillin-resistant Staphylococcus aureus ATCC 33591 assessed as minimum bactericidal concentration incubated for 16 to 20 hrs by CLSI protocol based assay; type: functional; details: time 16-20 hrs
[11] = test system: Cryptococcus neoformans; assay: Synergistic antifungal activity against Cryptococcus neoformans H99 assessed as […] at 2 ug/ml incubated for 72 hrs by CLSI protocol based checkerboard assay; type: functional; details: dose 2 µg/ml
In short: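 Checkerboard per CLSI. Overnight C. neoformans H99 culture diluted in RPMI 1640 with MOPS, pH 7.0, to final 1.0 × 10^4 CFU/mL. […] Single-agent, solvent and media controls included. OD 490 nm read before and after 30 °C for 72 h, normalized to solvent control. FIC ≤ 0.5 scored as synergy.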

[12] = test system: Cryptococcus neoformans; assay: Synergistic antifungal activity against Cryptococcus neoformans H99 assessed as fold increase in amphotericin fungicidal activity at 2 ug/ml incubated for 48 hrs by CLSI protocol based yeast peptone dextrose agar plate method; type: functional; details: dose 2 µg/ml
In short: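 Fungicidal read-out from the H99 checkerboard (RPMI/MOPS pH 7.0, 1.0 × 10^4 CFU/mL, 30 °C, 72 h). Plate shaken, then 2 μL from each well spotted on YPD agar and incubated at 30 °C for 48 h.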

[13] = test system: Candida albicans; assay: Antifungal activity against Candida albicans ATCC 90028 incubated for 46 to 50 hrs by CLSI protocol based assay; type: functional, organism-based
[14] = test system: Nakaseomyces glabratus; assay: Antifungal activity against Candida glabrata ATCC 90030 incubated for 46 to 50 hrs by CLSI protocol based assay; type: functional, organism-based
[15] = test system: Nakaseomyces glabratus; assay: Antifungal activity against Candida glabrata ATCC 90030 assessed as minimum inhibitory concentration incubated for 46 to 50 hrs by CLSI protocol based assay; type: functional; details: time 46-50 hrs
In short: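 Candida strains in RPMI 1640/0.2% dextrose/0.03% glutamine/MOPS, pH 6.0. Inoculum 1.5 × 10^3, samples serially diluted from DMSO stocks, duplicate wells, final concentration 1/100th of stock. Read at 530 nm before and after 35 °C for 46–50 h. MIC taken as lowest test concentration with no detectable growth.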

[16] = test system: Nakaseomyces glabratus; assay: Antifungal activity against Candida glabrata ATCC 90030 assessed as minimum fungicidal concentration incubated for 46 to 50 hrs by CLSI protocol based assay; type: functional; details: time 46-50 hrs
In short: (§1)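 After the Candida broth microdilution (RPMI/MOPS pH 6.0, 35 °C, 46–50 h), 5 μL from each clear well moved to fresh medium and incubated again under the same conditions. MFC defined as the lowest test concentration that kills the organism.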

[17] = test system: Pichia kudriavzevii; assay: Antifungal activity against Candida krusei ATCC 6258 assessed as minimum inhibitory concentration incubated for 46 to 50 hrs by CLSI protocol based assay; type: functional; details: time 46-50 hrs
In short: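 Inoculum 1.5 × 10^3, samples serially diluted from DMSO stocks, duplicate wells, final concentration 1/100th of stock. Read at 530 nm before and after 35 °C for 46–50 h. MIC taken as lowest test concentration with no detectable growth.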

[18] = test system: Pichia kudriavzevii; assay: Antifungal activity against Candida krusei ATCC 6258 assessed as minimum fungicidal concentration incubated for 46 to 50 hrs by CLSI protocol based assay; type: functional; details: time 46-50 hrs; in short: as §1
[19] = test system: Cryptococcus neoformans; assay: Synergistic antifungal activity against Cryptococcus neoformans H99 assessed as fractional inhibitory concentration incubated for 72 hrs by CLSI protocol based checkerboard assay; type: functional
In short: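 Checkerboard in RPMI 1640 buffered with MOPS pH 7.0. Final inoculum 1.0 × 10^4 CFU/mL from an overnight H99 culture. […] OD490 read before and after 72 h at 30 °C, normalized to solvent control. FIC ≤0.5 taken as synergy.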

SMILES	IC50 [1]	IC50 [2]	MIC [3]	MFC [4]	IC50 [5]	MIC [6]	MBC [7]	IC50 [8]	MIC [9]	MBC [10]	fold change (FC) [11]	fold change (FC) [12]	IC50 [13]	IC50 [14]	MIC [15]	MFC [16]	MIC [17]	MFC [18]	FIC [19]
CCCCCCCCCCCC[C@]1(C)C=C/C(=C2/C(=O)O[C@@H](CC(=O)OC)C2=O)O1	20 µg/mL (≈ 47.6 µM)	0.63 µg/mL (≈ 1.5 µM)	1.25 µg/mL (≈ 2.97 µM)	1.25 µg/mL (≈ 2.97 µM)	1.08 µg/mL (≈ 2.57 µM)	2.5 µg/mL (≈ 5.94 µM)	10 µg/mL (≈ 23.8 µM)	0.71 µg/mL (≈ 1.69 µM)	1.25 µg/mL (≈ 2.97 µM)	5 µg/mL (≈ 11.9 µM)	16	8							
CCCCCCCCCCCC[C@]1(C)C=C/C(=C2/C(=O)O[C@@H](CC(=O)O)C2=O)O1	6.31 µg/mL (≈ 15.5 µM)	0.37 µg/mL (≈ 0.91 µM)	0.63 µg/mL (≈ 1.55 µM)	0.63 µg/mL (≈ 1.55 µM)	0.44 µg/mL (≈ 1.08 µM)	1.25 µg/mL (≈ 3.07 µM)	20 µg/mL (≈ 49.2 µM)	0.39 µg/mL (≈ 0.959 µM)	0.63 µg/mL (≈ 1.55 µM)	10 µg/mL (≈ 24.6 µM)			15.3 µg/mL (≈ 37.6 µM)	2.85 µg/mL (≈ 7.01 µM)	10 µg/mL (≈ 24.6 µM)	10 µg/mL (≈ 24.6 µM)	10 µg/mL (≈ 24.6 µM)	10 µg/mL (≈ 24.6 µM)	
C[C@@H]1[C@H](O)[C@@H](C)/C=C/C=C/C=C/C=C/C=C/C=C/C=C/[C@H](O[C@@H]2O[C@H](C)[C@@H](O)[C@H](N)[C@@H]2O)C[C@@H]2O[C@](O)(C[C@@H](O)C[C@@H](O)[C@H](O)CC[C@@H](O)C[C@@H](O)CC(=O)O[C@H]1C)C[C@H](O)[C@H]2C(=O)O [AMPHOTERICIN B]	0.74 µg/mL (≈ 0.801 µM)	0.35 µg/mL (≈ 0.379 µM)	0.63 µg/mL (≈ 0.682 µM)	0.63 µg/mL (≈ 0.682 µM)									0.14 µg/mL (≈ 0.152 µM)	0.21 µg/mL (≈ 0.227 µM)	0.63 µg/mL (≈ 0.682 µM)	0.63 µg/mL (≈ 0.682 µM)			0.3
